Laboratory results: ChEMBL document CHEMBL1123173, “Synthesis and antiherpes virus activity of phosphate and phosphonate derivatives of 9-[(1,3-dihydroxy-2-propoxy)methyl]guanine” (1986)
Calls of active or inactive are those of the source. The rule behind the calls is not given here.

What was measured:
Vero [1] = test: In vitro antiviral activity was measured against HSV-1(F) in Vero cells; type: functional; details: Chlorocebus sabaeus, read-out: ID50 (the source's name)
Vero [2] = test: In vitro antiviral activity was measured against HSV-2(G) in Vero cells; type: functional; details: Chlorocebus sabaeus, read-out: ID50 (the source's name)
Mus musculus [3] = test: (§1) Effect of subcutaneous treatment with compound on HSV-2 induced mortality in mice at 5 mg/kg dose; NS=Not significant; type: functional, organism-based; set-up: dose 5 mg/kg
Method in brief: (§2)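 Female Swiss-Webster mice (ca. 20 g) infected intraperitoneally with 5×10^4 PFU HSV-2 strain G (about ten 50% lethal doses). Subcutaneous dosing once daily for 4 days, starting 24 h postinfection; saline controls. Survivors/total recorded, Fisher exact test for survival; mean survival time (± standard deviation) compared by Mann-Whitney U test.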

Mus musculus [4] = test: as §1; type: functional, organism-based; set-up: dose 5 mg/kg; remark: listed apart in the source
Method in brief: (§3)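 Female Swiss-Webster mice, about 20 g, challenged intraperitoneally with 5×10^4 PFU of HSV-2 strain G (about ten LD50). Subcutaneous dosing once daily for 4 days, beginning 24 h after infection, with a saline control group. 15 mice per group. Survivor numbers were compared by Fisher exact test and mean survival time (± SD) by Mann-Whitney U test. NS means p > 0.05.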

Mus musculus [5] = test: Effect of subcutaneous treatment with compound on HSV-2 induced mortality in mice at 15 mg/kg dose; NS=Not significant; type: functional, organism-based; set-up: dose 15 mg/kg; method in brief: as §3
Mus musculus [6] = test: Effect of subcutaneous treatment with compound on HSV-2 induced mortality in mice at 5 mg/kg dose; 2/15; type: functional; method in brief: as §3
Mus musculus [7] = test: Effect of subcutaneous treatment with compound on HSV-2 induced mortality in mice at 15 mg/kg dose; 0/15; type: functional; method in brief: as §3
Mus musculus [8] = test: Effect of subcutaneous treatment with compound on HSV-2 induced mortality in mice at 30 mg/kg dose; NS=Not significant; type: functional, organism-based; set-up: dose 30 mg/kg; method in brief: as §3
Mus musculus [9] = test: Effect of subcutaneous treatment with compound on HSV-2 induced mortality in mice at 30 mg/kg dose; type: functional; method in brief: as §3
Vero [10] = test: In vitro antiviral activity was measured against HSV-1 (F delta 305) in Vero cells; type: functional; details: Chlorocebus sabaeus, read-out: ID50 (the source's name)
Mus musculus [11] = test: Effect of subcutaneous treatment with compound on HSV-2 induced mortality in mice at 15 mg/kg dose; type: functional; method in brief: as §3
Mus musculus [12] = test: Effect of subcutaneous treatment with compound on HSV-2 induced mortality in mice at 30 mg/kg dose; 2/15; type: functional; method in brief: as §3
Mus musculus [13] = test: (§4) Effect of oral treatment with compound on HSV-2 induced mortality in mice at 10 mg/kg dose; NS=Not significant; type: functional, organism-based; set-up: dose 10 mg/kg
Method in brief: (§5)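 Female Swiss-Webster mice, about 20 g, infected intraperitoneally with 5×10^4 PFU of HSV-2 strain G (about ten LD50). Oral dosing once every 24 h for 4 days, starting 24 h post-infection, with a saline-treated control group. Groups of 19–20 mice. Survivors were scored and compared by Fisher exact test. Mean survival time (days ± SD) was compared by Mann-Whitney U test. NS means p > 0.05.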

Mus musculus [14] = test: Effect of oral treatment with compound on HSV-2 induced mortality in mice at 20 mg/kg dose; type: functional; method in brief: as §5
Mus musculus [15] = test: Effect of on mean survival time upon oral treatment on HSV-2 induced mortality in mice at 20 mg/kg dose; type: functional; method in brief: as §5
Mus musculus [16] = test: Effect of on mean survival time upon oral treatment on HSV-2 induced mortality in mice at 5 mg/kg dose; type: functional; method in brief: as §5
Mus musculus [17] = test: Effect of on mean survival time upon oral treatment on HSV-2 induced mortality in mice at 10 mg/kg dose; type: functional; method in brief: as §5
Mus musculus [18] = test: Effect of oral treatment with compound on HSV-2 induced mortality in mice at 10 mg/kg dose; 4/20; type: functional; method in brief: as §5
Mus musculus [19] = test: (§6) Effect of oral treatment with compound on HSV-2 induced mortality in mice at 5 mg/kg dose; NS=Not significant; type: functional, organism-based; set-up: dose 5 mg/kg; method in brief: as §5
Mus musculus [20] = test: as §6; type: functional, organism-based; set-up: dose 5 mg/kg; remark: listed apart in the source
Method in brief: as §2, with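 “Oral” for “Subcutaneous”, “every 24 h” for “daily”, “recorded, survivor increase tested by” for “recorded,”, “test;” for “test for survival;”, “(days ±” for “(±”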

Vero [21] = test: In vitro antiviral activity was measured against HSV-1 (MP-PAA/DHPG) in Vero cells; type: functional; details: Chlorocebus sabaeus, read-out: ID50 (the source's name)
MRC5 = test: In vitro antiviral activity was measured against HCMV(AD-169) in MRC5 cells; type: functional; details: Homo sapiens, read-out: ID50 (the source's name)
Mus musculus [22] = test: (§7) Effect of oral treatment with compound on HSV-2 induced mortality in mice at 20 mg/kg dose; NS=Not significant; type: functional, organism-based; set-up: dose 20 mg/kg; method in brief: as §5
Mus musculus [23] = test: Effect of oral treatment with compound on HSV-2 induced mortality in mice at 10 mg/kg dose; type: functional; method in brief: as §5
Mus musculus [24] = test: Effect of oral treatment with compound on HSV-2 induced mortality in mice at 5 mg/kg dose; type: functional; method in brief: as §5
Vero [25] = test: In vitro anticellular activity was measured against vero cells; type: functional; details: Chlorocebus sabaeus, read-out: ID50 (the source's name)
Method in brief: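 Cell proliferation assay in uninfected Vero cells.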

Mus musculus [26] = test: Effect of oral treatment with compound on HSV-2 induced mortality in mice at 20 mg/kg dose; 6/20; type: functional; method in brief: as §5
Mus musculus [27] = test: Effect of oral treatment with compound on HSV-2 induced mortality in mice at 20 mg/kg dose; 12/20; type: functional; method in brief: as §5
Mus musculus [28] = test: Effect of oral treatment with compound on HSV-2 induced mortality in mice at 5 mg/kg dose; 1/19; type: functional; method in brief: as §5
Mus musculus [29] = test: Effect of oral treatment with compound on HSV-2 induced mortality in mice at 10 mg/kg dose; 2/20; type: functional; method in brief: as §5
Mus musculus [30] = test: Effect of subcutaneous treatment with compound on HSV-2 induced mortality in mice at 1.5 mg/kg dose; type: functional; method in brief: as §3
Mus musculus [31] = test: Effect of subcutaneous treatment with compound on HSV-2 induced mortality in mice at 15 mg/kg dose; 15/15; type: functional; method in brief: as §3
Mus musculus [32] = test: Effect of subcutaneous treatment with compound on HSV-2 induced mortality in mice at 1.5 mg/kg dose; 8/15; type: functional; method in brief: as §3
Mus musculus [33] = test: Effect of oral treatment with compound on HSV-2 induced mortality in mice at 10 mg/kg dose; 6/20; type: functional; method in brief: as §5
Mus musculus [34] = test: Effect of oral treatment with compound on HSV-2 induced mortality in mice at 5 mg/kg dose; 0/19; type: functional; method in brief: as §5
Mus musculus [35] = test: Effect of oral treatment with compound on HSV-2 induced mortality in mice at 20 mg/kg dose; 11/20; type: functional; method in brief: as §5
Mus musculus [36] = test: Effect of subcutaneous treatment with compound on HSV-2 induced mortality in mice at 5 mg/kg dose; type: functional; method in brief: as §3
Mus musculus [37] = test: Effect of subcutaneous treatment with compound on HSV-2 induced mortality in mice at 5 mg/kg dose; 10/15; type: functional; method in brief: as §3
Mus musculus [38] = test: as §7; type: functional, organism-based; set-up: dose 20 mg/kg; remark: listed apart in the source
Method in brief: as §2, with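 “Oral” for “Subcutaneous”, “every 24 h” for “daily”, “recorded, survivor increase tested by” for “recorded,”, “test;” for “test for survival;”, “(days ±” for “(±”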

Mus musculus [39] = test: Effect of oral treatment with compound on HSV-2 induced mortality in mice at 10 mg/kg dose; 0/20; type: functional; method in brief: as §5
Mus musculus [40] = test: Effect of oral treatment with compound on HSV-2 induced mortality in mice at 20 mg/kg dose; 3/20; type: functional; method in brief: as §5
Mus musculus [41] = test: Effect of oral treatment with compound on HSV-2 induced mortality in mice at 5 mg/kg dose; 3/20; type: functional; method in brief: as §5
Mus musculus [42] = test: as §4; type: functional, organism-based; set-up: dose 10 mg/kg; remark: listed apart in the source
Method in brief: as §2, with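 “Oral” for “Subcutaneous”, “every 24 h” for “daily”, “recorded, survivor increase tested by” for “recorded,”, “test;” for “test for survival;”, “(days ±” for “(±”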

Mus musculus [43] = test: Effect of oral treatment with compound on HSV-2 induced mortality in mice at 10 mg/kg dose; 3/20; type: functional; method in brief: as §5
Mus musculus [44] = test: Effect of oral treatment with compound on HSV-2 induced mortality in mice at 20 mg/kg dose; 10/20; type: functional; method in brief: as §5
Mus musculus [45] = test: Effect of oral treatment with compound on HSV-2 induced mortality in mice at 5 mg/kg dose; 8/20; type: functional; method in brief: as §5

SMILES	IC50 (Vero [1])	IC50 (Vero [2])	IC50 (Vero [10])	Survivor increase (Mus musculus [13])	p-value for mean survival time increase (Mus musculus [14])	MST (Mus musculus [15])	MST (Mus musculus [16])	MST (Mus musculus [17])	Survivor increase (Mus musculus [19])	MST increase (Mus musculus [20])	IC50 (Vero [21])	IC50 (MRC5)	MST increase (Mus musculus [23])	IC50 (Vero [25])	Survivor increase (Mus musculus [14])	further results
Nc1ncnc2c1ncn2COC1COP(=O)(O)OC1 (stereo not drawn)	600 µM	> 1000 µM														
Nc1nc(N)c2ncn(COC3COP(=O)(O)OC3)c2n1 (stereo not drawn)	125 µM	> 100 µM	80 µM													MST increase (Mus musculus [3]): inactive; Survivor increase (Mus musculus [4]): inactive; Survivor increase (Mus musculus [5]): inactive; Survivors (Mus musculus [6]): 2; Survivors (Mus musculus [7]): 0; Survivor increase (Mus musculus [8]): inactive; MST increase (Mus musculus [9]): 0.01; MST increase (Mus musculus [11]): 0.025; Survivors (Mus musculus [12]): 2
Nc1nc(O)c2ncn(COC(COP(=O)(O)O)COP(=O)(O)O)c2n1	0.4 µM	5 µM	13 µM	inactive	<0.02	10.6 days	9.6 days	10.8 days	inactive	inactive	> 200 µM	8 µM	<0.05	800 µM		Survivors (Mus musculus [18]): 4; Survivor increase (Mus musculus [22]): inactive; Survivors (Mus musculus [24]): 8; Survivors (Mus musculus [26]): 6
Nc1nc(O)c2ncn(COC(CO)COP(=O)(O)O)c2n1 (stereo not drawn)	0.2 µM	1.7 µM	6 µM	inactive	<0.001	10.5 days	10 days	11.3 days	inactive	inactive	> 200 µM	12 µM	<0.01	700 µM	0.002	Survivors (Mus musculus [27]): 12; Survivors (Mus musculus [28]): 1; Survivors (Mus musculus [29]): 2
Nc1nc2c(ncn2COC(CO)CO)c(=O)[nH]1 [GANCICLOVIR]	0.2 µM	1.6 µM	10 µM	inactive	<0.01	11.9 days		10.9 days	inactive		125 µM	5 µM	<0.025	450 µM	0.005	MST increase (Mus musculus [30]): <0.001; Survivor increase (Mus musculus [30]): 0.01; MST (Mus musculus [16]; 5 mg/kg): 11.3 days; Survivors (Mus musculus [31]): 15; Survivors (Mus musculus [32]): 8; Survivors (Mus musculus [33]): 6; MST increase (Mus musculus [24]): <0.01; Survivors (Mus musculus [34]): 0; Survivors (Mus musculus [35]): 11; MST increase (Mus musculus [36]): <0.001; Survivor increase (Mus musculus [36]): <0.001; Survivors (Mus musculus [37]): 10; MST increase (Mus musculus [11]): <0.001; Survivor increase (Mus musculus [11]): <0.001
Nc1nc(O)c2ncn(COC(CO)CCP(=O)(O)O)c2n1 (stereo not drawn)	28 µM	> 100 µM	50 µM	inactive		8.3 days	8.2 days	8.3 days	inactive	inactive	> 200 µM	10 µM		> 1000 µM		MST increase (Mus musculus [38]): inactive; Survivors (Mus musculus [39]): 0; Survivors (Mus musculus [40]): 3; Survivor increase (Mus musculus [22]): inactive; Survivors (Mus musculus [41]): 3; MST increase (Mus musculus [42]): inactive
Nc1nc2c(ncn2COC2COP(=O)(O)OC2)c(=O)[nH]1 (stereo not drawn)	2 µM	6 µM	0.5 µM	inactive	<0.01	11.6 days	10.4 days	10.6 days	inactive	inactive	7 µM	6 µM		40 µM	0.01	Survivors (Mus musculus [43]): 3; Survivors (Mus musculus [44]): 10; Survivors (Mus musculus [45]): 8; MST increase (Mus musculus [42]): inactive
